This is an account of results in ChEMBL document CHEMBL5034022, “Pharmacophore-Based Design of Phenyl-[hydroxycyclohexyl] Cycloalkyl-Carboxamide Mitofusin Activators with Improved Neuronal Activity” (J Med Chem, 2021).

Each structure is given as a SMILES string.

Data set [1] is described as follows: MRT (0 to infinity) in overnight fasted CD-1 mouse total plasma at 50 mg/kg, po by HPLC analysis. The class given is ADME, organism-based. In short, it runs like this: (§1)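 Overnight-fasted 7-9 week male CD-1 mice, food returned 4 h post-dose, given 50 mg/kg by oral gavage (5 mg/mL in 30% SBE-β-CD); plasma and brain (homogenized in MeOH/15 mM PBS) quenched with ACN internal-standard mix, HPLC; free levels calculated from mouse plasma and brain protein binding; mean ± SEM, 3 mice per time point.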

Data set [2] is described as follows: MRT (0 to infinity) in overnight fasted CD-1 mouse total brain at 50 mg/kg, po by HPLC analysis. The class given is ADME, organism-based. A digest of the protocol: as §1
Data set [3] can be described thus: Volume of distribution at steady state in CD-1 mouse at 10 mg/kg, iv administered as single dose by HPLC analysis. The class given is ADME, organism-based. The note with it: in vivo, read-out: Vdss. In short, it runs like this: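 Single 10 mg/kg IV dose of enantiomeric mixture in 10%DMSO/90%(30%HP-b-CD) to 7-9 week male CD-1 mice; plasma collected over time, proteins precipitated with ACN containing warfarin internal standard, analysed by HPLC; non-compartmental analysis; mean ± SEM, 3 mice per condition.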

Data set [4] can be described thus: Activation of Mitofusin in MFN2 deficient mouse MEF cells assessed as mitochondria elongation.
Data set [5] in a line: Plasma protein binding in human assessed as bound fraction at 2 uM incubated for 120 mins by equilibrium dialysis method. The class given is ADME, cell-free. The note with it: read-out: PPB (converted).
The nature of data set [6]: Plasma protein binding in mouse assessed as bound fraction at 2 uM measured after 120 mins by equilibrium dialysis method. The class given is ADME, cell-free. The note with it: read-out: PPB (converted). Background: In equilibrium dialysis only unbound substance equilibrates across the membrane.
Data set [7] is described as follows: Tmax in non-fasted CD-1 mouse brain at 50 mg/kg, po by HPLC analysis. Format: ADME, organism-based. A digest of the protocol:
(§2)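 Oral gavage 50 mg/kg (5 mg/mL in 10%DMSO/90%(30%HP-b-CD)) to non-fasted 7-9 week male CD-1 mice; brain, spinal cord and sciatic nerve homogenized in water, diluted in control mouse plasma, ACN precipitation with warfarin internal standard, HPLC; non-compartmental time-concentration analysis; 3 mice per condition.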

Data set [8] can be described thus: Tmax in non-fasted CD-1 mouse spinal cord at 50 mg/kg, po by HPLC analysis. Format: ADME, organism-based. A digest of the protocol: as §2
Data set [9] is described as follows: Tmax in non-fasted CD-1 mouse right sciatic nerve at 50 mg/kg, po by HPLC analysis. Format: ADME, organism-based. A digest of the protocol: as §2
The nature of data set [10]: Tmax in non-fasted CD-1 mouse left sciatic nerve at 50 mg/kg, po by HPLC analysis. The class given is ADME, organism-based. In short, it runs like this: as §2

`O=C(CCCCCc1ccccc1)N[C@H]1CC[C@H](O)CC1`: the figures for the mean residence time MRT inf in data set [1] and in data set [2] were 60.6 min and 57.5 min, respectively.

On to `O=C(N[C@H]1CC[C@H](O)CC1)C1CC1CCCc1ccccc1` (some centres not stated), for which the Vd in data set [3] came out at 0.6 L/kg.

For the compound `O=C(N[C@H]1CC[C@H](O)CC1)C1CCC(CCCc2ccccc2)C1` (some centres not stated), in data set [4], the 50% effective concentration (EC50) was 15.3 nM. Also, the fraction unbound at 2 h, 2 µM is 0.0075 in [5] and 0.012 in [6].

Consider `O=C(N[C@H]1CC[C@H](O)CC1)[C@@H]1C[C@H]1CCCc1ccccc1`, for which the Tmax in data set [7], in data set [8], in [9] and in data set [10] was 30 min throughout. In addition, the figures for the MRT inf in data set [1] and in data set [2] were 115 min and 119 min, respectively.

What is called MRT inf is the average time that molecules of a dose stay in the body. The EC50 is the concentration at which the effect is half-maximal. The term Tmax denotes the time from dosing to the highest level.
